Data from ChEMBL document CHEMBL1140925, “Nuclear factor-kappaB mediated inhibition of cytokine production by imidazoline scaffolds” (J Med Chem, 2009).

Legend:
[1] = tested on: Blood; assay: Antiinflammatory activity in human whole blood assessed as inhibition of IL-1-beta-induced IL6 production preincubated 2 hrs before addition of IL1-beta measured after 18 hrs by ELISA; assay type: functional, tissue-based
Outline: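 Human blood from donors with white count in the normal range, diluted 1:10 in RPMI-1640 with 10% FBS, penicillin and streptomycin. Aliquots were preincubated with vehicle (0.1% DMSO final) or compound at 10, 3, 1, 0.3 or 0.1 µM final for 2 h at 37 °C, 5% CO2. IL-1β (200 U/mL) was then added for 18 h, and plasma was collected and frozen. Cytokine was measured by ELISA.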

[2] = tested on: HeLa; assay: Cell cycle arrest in TNF-alpha-stimulated human HeLa cells transfected with NFkappaB-Luc assessed as accumulation at diploid G1 phase at 10 uM after 8 hrs by propidium iodide-based flow cytometry; assay type: functional
Outline: (§1)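 HeLa NF-κB-luc cells (stable, hygromycin-selected) were treated with vehicle (1% DMSO) or compound at 40–0.2 µM final for 8 h at 37 °C, 5% CO2. Adherent cells were trypsinized, resuspended in PBS/50% FBS, fixed overnight in 70% ice-cold ethanol and washed with cold PBS/10% FBS, then analysed for cell cycle by flow cytometry.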

[3] = tested on: HeLa; assay: Cell cycle arrest in TNF-alpha-stimulated human HeLa cells transfected with NFkappaB-Luc assessed as accumulation at G2/G1 phase at 0.1 uM after 8 hrs by propidium iodide-based flow cytometry; assay type: functional
[4] = Cytotoxicity against human whole blood lymphocytes assessed as survival cell count in millions at 1 uM by trypan blue staining based hemocytometer
[5] = tested on: HeLa; assay: Effect on cell cycle arrest in human HeLa cells assessed as cell debris level at 20 uM after 8 hrs by propidium iodide-based flow cytometry; assay type: functional
Outline: (§2)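 Cells were exposed to vehicle (1% DMSO) or compound for 8 h at 37 °C, 5% CO₂. They were then trypsinized, resuspended in PBS with 50% FBS, fixed overnight in ice-cold 70% ethanol, and washed twice with ice-cold PBS containing 10% FBS before flow cytometric cell-cycle analysis.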

[6] = tested on: HeLa; assay: Cell cycle arrest in TNF-alpha-stimulated human HeLa cells transfected with NFkappaB-Luc assessed as accumulation at G2/G1 phase at 5 uM after 8 hrs by propidium iodide-based flow cytometry; assay type: functional; outline: as §1
[7] = tested on: HeLa; assay: Effect on cell cycle arrest in human HeLa cells assessed as cell aggregate level at 20 uM after 8 hrs by propidium iodide-based flow cytometry; assay type: functional; outline: as §2
[8] = tested on: HeLa; assay: Cell cycle arrest in TNF-alpha-stimulated human HeLa cells transfected with NFkappaB-Luc assessed as accumulation at G2/G1 phase at 1 uM after 8 hrs by propidium iodide-based flow cytometry; assay type: functional

In the case of `CCOC(=O)[C@]1(c2ccccc2)N=C(c2ccccc2)N(Cc2ccccc2)[C@@H]1c1ccccc1` (racemic), the logIC50 [1] is reported as 0.07, the Activity [2] is reported as 68.19% and the Ratio [3] is reported as 1.92. It also gave an Activity [4] of 1.2 mL⁻¹, an Activity [5] of 9.42% and a Ratio [6] of 1.91. The Activity [7] was 0% and the Ratio [8] was 1.91.
